In ChEMBL document CHEMBL4196138, “Antiproliferative Carvotacetones from Sphaeranthus africanus” (J Nat Prod, 2018):

Assays:
HEK293 = experiment: Cytotoxicity against HEK293 cells after 72 hrs by XTT assay; assay type: cell-based; conditions: Homo sapiens, HEK293, 72 h
In short: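 HEK-293 cells in DMEM:Ham's F12 (1:1) with 2 mM L-glutamine, 10% FBS, and 1% penicillin/streptomycin at 37 °C in 5% CO2. 10 000 cells/well were treated 72 h with compounds from DMSO stocks (final DMSO 0.5%; vehicle controls). XTT plus electron coupling reagent was added and read photometrically. IC50 from a four-parameter logistic fit; mean ± SEM of six independent experiments.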

MDA-MB-231 = experiment: Cytotoxicity against human MDA-MB-231 cells after 72 hrs by XTT assay; assay type: functional, cell-based; conditions: MDA-MB-231, 72 h
In short: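 MDA-MB-231 breast cancer cells kept in RPMI 1640 with 2 mM L-glutamine, 10% FBS, and penicillin/streptomycin at 37 °C in 5% CO2. 5000 cells/well were grown overnight, then exposed 72 h to compounds (final DMSO 0.5%, vehicle control; vinblastine 0.01 μM as positive control). Photometric XTT readout after 1.5 h. Four-parameter logistic IC50; six independent experiments, mean ± SEM.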

CCRF-CEM = experiment: Cytotoxicity against human CCRF-CEM cells after 72 hrs by XTT assay; assay type: functional, cell-based
In short: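 CCRF-CEM leukemia cells in RPMI 1640 with 2 mM L-glutamine, 10% FBS, and penicillin/streptomycin at 37 °C in 5% CO2. 10 000 cells/well were exposed 72 h to a concentration series (final DMSO 0.5%, vehicle control; vinblastine 0.01 μM as positive control). XTT was read photometrically after 4 h. Four-parameter logistic IC50; mean ± SEM, n = 6 independent experiments.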

U-251 = experiment: Cytotoxicity against human U251 cells after 72 hrs by XTT assay; assay type: functional, cell-based; conditions: U-251, 72 h
In short: (§1)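 HCT-116 and U-251 cells grown in high-glucose DMEM with 4 mM L-glutamine, 10% FBS, and 1% penicillin/streptomycin at 37 °C in 5% CO2. 5000 cells/well were attached overnight, then treated 72 h (final DMSO 0.5%; vinblastine 0.01 μM as positive control). XTT was measured photometrically 1.5 h after addition. IC50 by four-parameter logistic fit; mean ± SEM of six independent experiments.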

HCT-116 = experiment: Cytotoxicity against human HCT116 cells after 72 hrs by XTT assay; assay type: functional, cell-based; conditions: HCT-116, 72 h; in short: as §1

Row | Structure (SMILES) | IC50 (HEK293) | IC50 (MDA-MB-231) | IC50 (CCRF-CEM) | IC50 (U-251) | IC50 (HCT-116)
1 | C/C=C(/C)C(=O)O[C@@H]1C(=O)C(CO)=C[C@@H](OC(=O)/C(C)=C/C)[C@H]1C(C)C | 3 µM | 2 µM | 1.3 µM | 2.1 µM | 2.5 µM
2 | C/C=C(/C)C(=O)O[C@@H]1C=C(CO)C(=O)[C@@H](O)[C@@H]1C(C)C | 5.5 µM | 6.5 µM | 1.5 µM | 4.3 µM | 9.5 µM
3 | C/C=C(/C)C(=O)O[C@@H]1C(=O)C(CO)=C[C@@H](OC(=O)/C(C)=C\C)[C@H]1C(C)C | 2.5 µM | 1.8 µM | 0.8 µM | 3 µM | 3.9 µM
4 | C/C=C(/C)C(=O)O[C@@H]1C=C(CO)C(=O)[C@@H](OC(=O)[C@](C)(O)[C@@H](C)Cl)[C@@H]1C(C)C | 2.8 µM | 1.5 µM | 0.6 µM | 2.1 µM | 2.9 µM
5 | C/C=C(/C)C(=O)O[C@@H]1C=C(CO)C(=O)[C@@H](OC(=O)[C@]2(C)O[C@@H]2C)[C@@H]1C(C)C | 3 µM | 2 µM | 1.2 µM | 2.9 µM | 2.6 µM
6 | CC[C@]1(O)C[C@@H]2CN(CCc3c([nH]c4ccccc34)[C@@](C(=O)OC)(c3cc4c(cc3OC)N(C)[C@H]3[C@@](O)(C(=O)OC)[C@H](OC(C)=O)[C@]5(CC)C=CCN6CC[C@]43[C@@H]65)C2)C1 [VINBLASTINE] | 0.027 µM |  |  |  | 0.0087 µM
